In EPA's CvTdb concentration-time database:

Assays:
[1] = test system: Rat; assay: concentration in plasma after dosing; conditions: 10 min; dosed: 2,4-Dichlorophenoxyacetic acid; 2.0 mg/kg; iv; Male; Sprague-Dawley
[2] = test system: Mouse; assay: concentration in plasma after dosing; conditions: 10 min; dosed: 2-Hydroxy-4-methoxybenzophenone; 250 mg/kg; oral; Male; B6C3F1
[3] = test system: Mouse; assay: concentration in plasma after dosing; conditions: 10 min; dosed: 2-Hydroxy-4-methoxybenzophenone; 250 mg/kg; oral; Female; B6C3F1
[4] = test system: Rat; assay: concentration in plasma after dosing; conditions: dosed: 2-Hydroxy-4-methoxybenzophenone, 100 mg/kg, oral, Male, F344
[5] = test system: Mouse; assay: concentration in plasma after dosing; conditions: 10 min; dosed: 2-Hydroxy-4-methoxybenzophenone; 50 mg/kg; iv; Male; B6C3F1
[6] = test system: Rat; assay: concentration in plasma after dosing; conditions: dosed: 2-Hydroxy-4-methoxybenzophenone, 100 mg/kg, oral, Female, F344
[7] = test system: Rat; assay: concentration in kidney after dosing; conditions: 12 h; dosed: Perfluorohexane-1-sulphonic acid – potassium salt; 16 mg/kg; oral; Female; Harlan Sprague Dawley
[8] = test system: Rat; assay: concentration in liver after dosing; conditions: 12 h; dosed: Perfluorohexane-1-sulphonic acid – potassium salt; 16 mg/kg; oral; Female; Harlan Sprague Dawley
[9] = test system: Rat; assay: concentration in liver after dosing; conditions: 48 h; dosed: Perfluorohexane-1-sulphonic acid – potassium salt; 16 mg/kg; oral; Female; Harlan Sprague Dawley
[10] = test system: Rat; assay: concentration in kidney after dosing; conditions: 3 h; dosed: Perfluorohexane-1-sulphonic acid – potassium salt; 16 mg/kg; oral; Female; Harlan Sprague Dawley
[11] = test system: Rat; assay: concentration in kidney after dosing; conditions: 6 h; dosed: Perfluorohexane-1-sulphonic acid – potassium salt; 16 mg/kg; oral; Female; Harlan Sprague Dawley
[12] = test system: Rat; assay: concentration in plasma after dosing; conditions: 6 h; dosed: Primidone; 80 mg/kg; oral; Female; F344
[13] = test system: Rat; assay: concentration in plasma after dosing; conditions: 0.25 h; dosed: Pyridine; 10 mg/kg; iv; Male; F344
[14] = test system: Rat; assay: concentration in plasma after dosing; conditions: 20 h; dosed: Pyridine; 25 mg/kg; oral; Male; F344
[15] = test system: Rat; assay: concentration in plasma after dosing; conditions: dosed: Pyridine, 25 mg/kg, oral, Female, Harlan Sprague-Dawley
[16] = test system: Rat; assay: concentration in plasma after dosing; conditions: 20 min; dosed: Pyridine; 10 mg/kg; oral; Female; Harlan Sprague-Dawley
[17] = test system: Rat; assay: concentration in plasma after dosing; conditions: 2 h; dosed: Pyridine; 25 mg/kg; oral; Female; Harlan Sprague-Dawley
[18] = test system: Rat; assay: concentration in brain after dosing; conditions: 5 min; dosed: alpha-Thujone; 50 mg/kg; oral; Female; Harlan Sprague Dawley
[19] = test system: Rat; assay: concentration in plasma after dosing; conditions: 2 min; dosed: alpha-Thujone; 50 mg/kg; oral; Female; Harlan Sprague Dawley
[20] = test system: Rat; assay: concentration in plasma after dosing; conditions: 1.5 h; dosed: alpha-Thujone; 25 mg/kg; oral; Male; Harlan Sprague Dawley
[21] = test system: Rat; assay: concentration in plasma after dosing; conditions: 2 min; dosed: alpha-Thujone; 50 mg/kg; oral; Male; Harlan Sprague Dawley
[22] = test system: Rat; assay: concentration in brain after dosing; conditions: 12 h; dosed: alpha-Thujone; 50 mg/kg; oral; Male; Harlan Sprague Dawley
[23] = test system: human; conditions: dosed: trichloroethylene, 100 ppm, inhalation, duration: 4 hr, person
How it was run: (§1)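 Concentration-versus-time or amount-versus-time points were compiled from published in vivo toxicokinetic studies and from two structured collections. The studies were found by PubMed searching, classifier screening and manual review. Points were mostly digitised from plot screenshots with WebPlotDigitizer, otherwise copied from tables, and kept in the reported units. Dose, route, subject details and medium were curated by hand from each paper, and sampling and analytical methods follow each source and were often unreported.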

[24] = test system: human; assay: amount in urine after dosing (mg cumulative excretion); conditions: dosed: trichloroethylene, inhalation, duration: 8 hr
How it was run: as §1

O=C(O)COc1ccc(Cl)cc1Cl [2,4-Dichlorophenoxyacetic acid]
Conditions	concentration in plasma [ng/mL]
[1]	13200

O=C(c1ccccc1)c1ccc(O)cc1O [2,4-Dihydroxybenzophenone]
Conditions	concentration in plasma [ng/mL]
[2]	415
[3]	2990
[5]	3210

concentration in plasma [ng/mL]
Conditions	0.25 h	0.5 h	4 h	5 h
[4]	91	–	43.8	–
[6]	–	255	–	46.6

O=S(=O)([O-])C(F)(F)C(F)(F)C(F)(F)C(F)(F)C(F)(F)C(F)(F)F.[K+] [Perfluorohexane-1-sulphonic acid – potassium salt]
Conditions	concentration in kidney [ng/g]	concentration in liver [ng/g]
[7]	31200	–
[8]	–	29700
[9]	–	14300
[10]	42800	–
[11]	36900	–

CCC1(c2ccccc2)C(=O)NCNC1=O [Primidone]
Conditions	concentration in plasma [ng/mL]
[12]	43900

c1ccncc1 [Pyridine]
Conditions	concentration in plasma [ng/mL]
[13]	4870
[14]	4760
[16]	3970
[17]	17100

[15]
Conditions	concentration in plasma [ng/mL]
1 h	21100
8 h	15100

CC(C)[C@]12CC(=O)[C@H](C)[C@H]1C2 [alpha-Thujone]
Conditions	concentration in brain [ng/g]	concentration in plasma [ng/mL]
[18]	994	–
[19]	–	33.6
[20]	–	240
[21]	–	152
[22]	107	–

OCC(Cl)(Cl)Cl [trichloroethanol]
[23]
Conditions	amount in urine after dosing [mg]
1 h	13
2 h	11
4 h	21.5
8 h	36.3
12 h	31.4
16 h	26.7
24 h	33.6
36 h	39.7
48 h	22.6
60 h	17
72 h	11.5
84 h	6.52
96 h	3.88
108 h	6
120 h	3.14
132 h	2.17
144 h	1.65
156 h	0.88
168 h	1.08
180 h	1.17

[24]
Conditions	amount in urine
7.932 h, 97 ppm	111
7.949 h, 54 ppm	76.3
8.43 h, 97 ppm	104
8.618 h, 54 ppm	55.6
9.257 h, 97 ppm	96.4
23.71 h, 54 ppm	175
23.74 h, 97 ppm	288
24.11 h, 54 ppm	191
24.33 h, 97 ppm	255
24.69 h, 97 ppm	352
47.97 h, 97 ppm	393
47.99 h, 97 ppm	364
48.13 h, 97 ppm	417
49.69 h, 54 ppm	258
49.75 h, 54 ppm	291
71.65 h, 54 ppm	301
71.89 h, 54 ppm	323
72.02 h, 97 ppm	395
72.49 h, 97 ppm	431
72.5 h, 97 ppm	422
95.28 h, 54 ppm	314
95.43 h, 54 ppm	328
95.87 h, 97 ppm	444
95.88 h, 97 ppm	429
96.05 h, 97 ppm	408
119.38 h, 54 ppm	345
119.39 h, 54 ppm	327
119.52 h, 97 ppm	409
119.58 h, 97 ppm	452
119.67 h, 97 ppm	430
142.52 h, 54 ppm	348
142.61 h, 54 ppm	331
143.45 h, 97 ppm	458
143.64 h, 97 ppm	412
143.71 h, 97 ppm	433
166.64 h, 54 ppm	352
167.26 h, 97 ppm	433
167.33 h, 97 ppm	463
167.44 h, 97 ppm	411
191.64 h, 97 ppm	414
191.88 h, 97 ppm	432
192.11 h, 97 ppm	466
